These results are taken from ChEMBL document CHEMBL1130354, “Bicyclo[2.2.1]heptane and 6,6-dimethylbicyclo[3.1.1]heptane derivatives: orally active, potent, and selective prostaglandin D2 receptor antagonists” (J Med Chem, 1997).

The species entered for experiment [1] is Cavia porcellus. Nature of the experiment: Effect on PGD2-induced increase in vascular permeability in conjunctiva of normal guinea pigs. Type of experiment: functional. The procedure, abridged:
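Normal guinea pigs; conjunctival microvascular permeability increase induced by topical 0.1% PGD2; dose producing 50% inhibition derived from dose–response data, n = 3–10 animals per point.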

For experiment [2], the species on record is Cavia porcellus. In words: Dose required to inhibit 50% of antigen-induced increase in intranasal pressure. It counts as functional. The conditions noted are these: po. The gist of the method: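 Oral dosing of actively sensitized guinea pigs 1 h before antigen challenge; rise in intranasal pressure recorded; dose giving 50% inhibition taken from dose–response data, n = 5–10 animals per point.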

For experiment [3], the species on record is Cavia porcellus. In words: Effect on antigen-induced increase in vascular permeability in conjunctiva of guinea pig which actively sensitized with ovalbumin. Type of experiment: functional. The procedure, abridged:
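Guinea pigs actively sensitized with ovalbumin, challenged conjunctivally with antigen; increase in conjunctival microvascular permeability measured; ED50 from dose–response data, n = 3–10 animals per point.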

In experiment [4] the test system is Cavia porcellus. In words: Inhibition of increase in specific airway resistance by antigen inhalation in conscious guinea pigs (10 mg/kg). Type of experiment: functional. The gist of the method:
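Conscious guinea pigs given compound po 1 h before antigen inhalation; increase in specific airway resistance measured; percent inhibition as mean ± SEM, n = 4–11 animals/group; Student's t-test versus control.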

The target in experiment [5] is T1, Prostaglandin D2 receptor (Homo sapiens, UniProt Q13258).
T1 sequence (Q13258 whole entry): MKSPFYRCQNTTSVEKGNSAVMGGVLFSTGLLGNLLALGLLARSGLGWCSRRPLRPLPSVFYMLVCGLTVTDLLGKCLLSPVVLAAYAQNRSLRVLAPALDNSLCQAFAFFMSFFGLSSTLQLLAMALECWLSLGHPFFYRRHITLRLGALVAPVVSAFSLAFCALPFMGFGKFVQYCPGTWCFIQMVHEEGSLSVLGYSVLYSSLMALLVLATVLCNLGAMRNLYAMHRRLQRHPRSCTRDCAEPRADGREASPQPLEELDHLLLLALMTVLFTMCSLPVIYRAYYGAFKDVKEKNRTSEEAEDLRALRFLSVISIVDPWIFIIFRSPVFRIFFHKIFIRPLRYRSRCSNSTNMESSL
Nature of the experiment: Inhibition of cAMP formation evoked by the prostaglandin D2 receptor in human platelets. Type of experiment: functional. The procedure, abridged: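 Human platelets preincubated 10 min at 37 °C with graded compound concentrations in presence of IBMX, then stimulated 2 min with 0.1 μM PGD2; inhibition of cAMP formation measured, IC50 derived.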
Background: Cyclic AMP is a second messenger, typically raised through Gs and lowered through Gi signalling.

In experiment [6] the target is Prostacyclin receptor (Homo sapiens, UniProt P43119). In words: Inhibition of cAMP formation by carbacyclin in Prostaglandin I2 receptor (IP) assay. Type of experiment: functional. The procedure, abridged: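 Platelets (human) preincubated 10 min at 37 °C with graded compound levels plus IBMX, then exposed 2 min to 0.1 μM carbacyclin; cAMP formation inhibition read out; IC50 is mean of two or three measurements.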
Sequence of Prostacyclin receptor (P43119 whole entry): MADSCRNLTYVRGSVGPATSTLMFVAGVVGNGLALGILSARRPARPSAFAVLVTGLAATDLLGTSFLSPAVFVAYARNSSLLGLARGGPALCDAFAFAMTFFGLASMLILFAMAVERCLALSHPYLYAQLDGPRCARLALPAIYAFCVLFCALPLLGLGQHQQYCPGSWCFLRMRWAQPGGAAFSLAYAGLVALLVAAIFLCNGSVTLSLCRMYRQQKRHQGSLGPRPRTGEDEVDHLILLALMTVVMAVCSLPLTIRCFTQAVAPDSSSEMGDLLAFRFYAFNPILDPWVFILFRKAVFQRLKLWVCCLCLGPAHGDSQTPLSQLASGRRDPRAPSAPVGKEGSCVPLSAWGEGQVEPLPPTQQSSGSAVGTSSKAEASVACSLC

Experiment [7] deals with T2, Thromboxane A2 receptor (Homo sapiens, UniProt P21731).
T2 sequence (P21731 whole entry): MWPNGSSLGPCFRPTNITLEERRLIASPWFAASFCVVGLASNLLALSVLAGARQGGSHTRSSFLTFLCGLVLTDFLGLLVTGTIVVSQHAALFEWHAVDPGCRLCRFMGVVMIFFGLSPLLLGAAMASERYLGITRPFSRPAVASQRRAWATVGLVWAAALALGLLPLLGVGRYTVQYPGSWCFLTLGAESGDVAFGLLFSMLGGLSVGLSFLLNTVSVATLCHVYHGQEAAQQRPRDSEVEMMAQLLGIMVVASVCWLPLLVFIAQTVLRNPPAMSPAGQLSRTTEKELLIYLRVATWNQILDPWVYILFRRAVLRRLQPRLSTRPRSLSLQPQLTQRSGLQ
Nature of the experiment: Inhibition of [3H]- (+)-S-145 specific binding to human platelet membranes in TXA2 receptor (TP) assay. The procedure, abridged: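 Membranes from human platelets incubated 60 min at room temperature with 2 nM [3H](+)-S-145 plus graded compound concentrations; specific binding inhibition gives IC50.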

Experiment [8] relates to Cavia porcellus. Nature of the experiment: Inhibition of antigen-induced increase in intranasal pressure in actively sensitized guinea pigs at 1 mg/kg (iv). It counts as functional. The procedure, abridged:
(§1)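 Actively sensitized guinea pigs; compound given iv 10 min before antigen challenge; antigen-induced rise in intranasal pressure measured, percent inhibition reported as mean ± SEM, n = 5–10/group; Student's t-test versus control.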

The target of experiment [9] is T1, Prostaglandin D2 receptor. In words: Inhibition of [3H]PGD-2 specific binding to Prostaglandin D2 receptor from human platelet membranes. The gist of the method: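 Human platelet membranes incubated 60 min at 4 °C with 5 nM [3H]PGD2 and graded test compound concentrations; inhibition of specific binding measured, IC50 derived.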
Experiment [10] relates to Cavia porcellus. Nature of the experiment: Inhibition of antigen-induced increase in intranasal pressure in actively sensitized guinea pigs at 3 mg/kg (iv). It counts as functional. The gist of the method:
as §1

As usually defined, the ED50 is the dose that gives a 50% effect, or the effect in half of the subjects. Broadly, the Inhibition is the percentage by which the read-out fell short of the control. What is called IC50 is the concentration at which inhibition is half-maximal. A lower IC50 goes with greater potency. What is called inhibition in vivo is the percentage by which the read-out fell short of the control.

For the compound `CC1(C)[C@H]2C[C@H](C/C=C\CCCC(=O)O)[C@@H](NC(=O)c3csc4ccc(F)cc34)[C@@H]1C2`, the figures for the 50% effective dose (ED50) in experiment [1], in experiment [2] and in experiment [3] were 3.5 mg/kg, 1 mg/kg and 8.9 mg/kg, respectively. The compound also yielded an Inhibition in experiment [4] of 69%. Besides, the IC50 was 1.8 nM in [5], greater than 10000 nM in [6] and 430 nM in experiment [7].
Consider `CC1(C)[C@H]2C[C@H](C/C=C\CCCC(=O)O)[C@@H](NC(=O)c3csc4ccc(O)cc34)[C@@H]1C2`, for which the 50% effective dose (ED50) was 0.12 mg/kg in experiment [1], 2.1 mg/kg in [2] and 2 mg/kg in experiment [3]. For the same compound, the inhibition in vivo at 1 mg/kg in experiment [8] stood at 78%. In addition, in [4], the Inhibition stood at 70%. Moreover, the IC50 is 1 nM in experiment [5], greater than 10000 nM in [6] and 96 nM in experiment [7].
For `CC1(C)[C@H]2C[C@H](C/C=C\CCCC(=O)O)[C@@H](NC(=O)c3ccc[nH]3)[C@@H]1C2`, the half-maximal inhibitory concentration (IC50) was 32 nM in experiment [9], 64 nM in experiment [5], greater than 10000 nM in experiment [6] and 3100 nM in experiment [7].
As for `O=C(O)CCC/C=C\C[C@@H]1[C@H]2CC[C@H](C2)[C@H]1NC(=O)c1ccc(/N=N/c2ccccc2)cc1`, the figures for the half-inhibitory concentration (IC50) in experiment [9], in experiment [5] and in [6] were 3000 nM, greater than 1000 nM and 1400 nM, respectively.
For the compound `CC1(C)[C@H]2C[C@H](C/C=C\CCCC(=O)O)[C@@H](NC(=O)c3ccc4oc5ccccc5c4c3)[C@@H]1C2`, the half-maximal inhibitory concentration (IC50) in [9] was found to be 32 nM; in experiment [5], 220 nM; in experiment [6], 7500 nM; in experiment [7], 270 nM.
With `CC1(C)[C@H]2C[C@H](C/C=C\CCCC(=O)O)[C@@H](NC(=O)c3cccc4ccsc34)[C@@H]1C2`, the IC50 was 5.6 nM in experiment [5], greater than 10000 nM in experiment [6] and 210 nM in [7].
Regarding `CC1(C)[C@H]2C[C@H](C/C=C\CCCC(=O)O)[C@@H](NC(=O)c3csc4cc(O)ccc34)[C@@H]1C2`, the results for the IC50 in [6] and in experiment [7] were greater than 10000 nM and 410 nM, respectively.
As to `O=C(O)CCC/C=C\C[C@@H]1[C@H]2CC[C@H](C2)[C@H]1NS(=O)(=O)c1ccc2oc3ccccc3c2c1`, in experiment [2], it took a dose of 3.5 mg/kg to reach the 50% effect level (ED50). The inhibition in vivo at 1 mg/kg in experiment [8] amounted to 82%. Also, the half-inhibitory concentration (IC50) stood at 70 nM in experiment [5], 1500 nM in [6] and 1700 nM in experiment [7].
Take `COc1cc2c(cc1S(=O)(=O)N[C@@H]1[C@@H]3CC[C@@H](C3)[C@H]1C/C=C\CCCC(=O)O)oc1ccccc12`: the IC50 in [9] was 27 nM; in experiment [5], 68 nM; in [6] it was 5900 nM; in experiment [7], greater than 10000 nM. Besides, the median effective dose (ED50) in experiment [1] came to 1.6 mg/kg; in experiment [2] it was 2.2 mg/kg; in experiment [3] it was 6.6 mg/kg. Moreover, the inhibition in vivo at 1 mg/kg in experiment [8] is 80%.
Take `O=C(O)CCC/C=C\C[C@@H]1[C@H]2CC[C@H](C2)[C@H]1NS(=O)(=O)c1ccc2cc(-c3ccccc3)[nH]c2c1`: the half-maximal inhibitory concentration (IC50) in experiment [9] was 47 nM; in experiment [5], 120 nM; in [6], greater than 10000 nM; in experiment [7], 1200 nM. The compound further showed a median effective dose (ED50) in experiment [2] of 7.2 mg/kg. In addition, in [8], the inhibition in vivo at 1 mg/kg is 60%.
Consider `CC1(C)[C@H]2C[C@H](C/C=C\CCCC(=O)O)[C@@H](NC(=O)c3csc4ccccc34)[C@@H]1C2`, for which the IC50 in [6] was greater than 10000 nM; in [7], 380 nM.
In the case of `CC1(C)[C@H]2C[C@H](C/C=C\CCCC(=O)O)[C@@H](NC(=O)c3ccsc3)[C@@H]1C2`, the IC50 in experiment [9] is 1600 nM; in [5], 38 nM; in experiment [6], greater than 10000 nM; in [7], 2100 nM. Besides, the ED50 in experiment [1] was determined as 3.5 mg/kg; in [2] it was 5.1 mg/kg; in [3] it was 9.5 mg/kg. Moreover, the inhibition in vivo at 1 mg/kg in experiment [8] is 77%. For the same compound, the Inhibition in experiment [4] was determined as 15%.
Turning to `O=C(O)CCC/C=C\C[C@@H]1[C@H]2CC[C@H](C2)[C@H]1NS(=O)(=O)c1ccc2oc3cc([N+](=O)[O-])ccc3c2c1`, the values for the 50% inhibitory concentration (IC50) in [9], in experiment [5] and in experiment [6] were 1100 nM, 250 nM and 4500 nM, respectively.
Consider `CC1(C)[C@H]2C[C@H](C/C=C\CCCC(=O)O)[C@@H](NS(=O)(=O)c3ccc(/N=N/c4ccccc4)cc3)[C@@H]1C2`, for which the half-inhibitory concentration (IC50) in experiment [9] is 1300 nM; in experiment [5], greater than 1000 nM; in experiment [6], 3400 nM; in experiment [7], 740 nM.
As to `O=C(O)CCC/C=C\C[C@@H]1[C@H]2CC[C@H](C2)[C@H]1NS(=O)(=O)c1ccc2ccccc2c1`, the concentration for half-maximal inhibition (IC50) was 1200 nM in [9], 420 nM in experiment [5], 8900 nM in [6] and 670 nM in experiment [7]. Also, the inhibition in vivo at 1 mg/kg in experiment [8] came to 54%.
As for `O=C(O)CCC/C=C\C[C@@H]1[C@H]2CC[C@H](C2)[C@H]1NS(=O)(=O)c1ccc(/N=N/c2ccccc2)cc1`, the concentration for half-maximal inhibition (IC50) was 27 nM in [9], 320 nM in experiment [5], greater than 10000 nM in experiment [6] and 1300 nM in [7].
For `O=C(O)CCC/C=C\C[C@H]1[C@@H]2CC[C@@H](C2)[C@@H]1NS(=O)(=O)c1ccc2ccccc2c1`, the IC50 in experiment [9] is 4900 nM; in [5] it was greater than 1000 nM; in experiment [6] it was 3300 nM; in [7], 0.13 nM. In addition, the inhibition in vivo at 1 mg/kg in experiment [8] was determined as 6%.
For `O=C(O)CCC/C=C\C[C@@H]1[C@H]2CC[C@H](C2)[C@H]1NS(=O)(=O)c1ccc(Oc2ccccc2)cc1`, in that order: 720 nM, 780 nM, greater than 10000 nM, 1300 nM and 25%.
Regarding `CC1(C)[C@H]2C[C@H](C/C=C\CCCC(=O)O)[C@@H](NC(=O)c3ccc(/N=N/c4ccccc4)cc3)[C@@H]1C2`, the IC50 was 540 nM in [9], 380 nM in [5], greater than 10000 nM in experiment [6] and 150 nM in experiment [7].
For `CC1(C)[C@H]2C[C@H](C/C=C\CCCC(=O)O)[C@@H](NC(=O)c3ccccc3)[C@@H]1C2` the same measures were 5200 nM, 360 nM, greater than 10000 nM and 810 nM.
Take `O=C(O)CCC/C=C\C[C@@H]1[C@H]2CC[C@H](C2)[C@H]1NS(=O)(=O)c1ccc(-c2ccccc2)cc1`: the IC50 was 600 nM in [9], 450 nM in [5], 5000 nM in experiment [6] and 1100 nM in experiment [7]. In addition, the inhibition in vivo at 3 mg/kg in experiment [10] was 39%.
In the case of `O=C(O)CCC/C=C\C[C@@H]1[C@H]2CC[C@H](C2)[C@H]1NS(=O)(=O)c1ccc(C#Cc2ccccc2)cc1`, the IC50 in experiment [9] is 8.6 nM; in experiment [5] it was 250 nM; in experiment [6], greater than 10000 nM; in [7] it was 280 nM. The inhibition in vivo at 1 mg/kg in [8] was 25%.
As for `CC1(C)[C@H]2C[C@H](C/C=C\CCCC(=O)O)[C@@H](NS(=O)(=O)c3ccc4oc5ccccc5c4c3)[C@@H]1C2`, the IC50 is 780 nM in experiment [9], greater than 1000 nM in experiment [5], greater than 10000 nM in [6] and 240 nM in experiment [7].
